pIC50: −log10 of the molar value.
What was measured:
Format in all cases: subcellular
[1] = target: T1, Glycogen synthase kinase-3 beta (Homo sapiens, UniProt P49841); assay: Inhibition of GSK3B isoform 2 in human HeLa cells lysate at 10 uM pre incubated for 15 mins followed by ATP acyl phosphate probe addition and measured after 10 mins by LC-MS/MS analysis relative to control; conditions: time 25.0 min
[2] = target: T2, Cyclin-dependent kinase 2 (Homo sapiens, UniProt P24941); assay: Inhibition of CDK2 K2 site in human HeLa cells lysate at 2 uM pre incubated for 15 mins followed by ADP acyl phosphate probe addition and measured after 10 mins by LC-MS/MS analysis relative to control; conditions: time 25.0 min
Procedure, shortened: (§1)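 KiNativ profiling in HeLa lysate (5 mg/mL total protein). Lysate incubated 15 min with inhibitor at 50, 10, 2, 0.8 or 0 μM. ATP or ADP acylphosphate probe then added (5 μM final) and reacted 10 min. Reaction stopped with urea and analysed by targeted MS, using up to four fragment ions per kinase peptide-probe conjugate. % inhibition taken against untreated lysate. Run in duplicate.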

[3] = target: T1, Glycogen synthase kinase-3 beta; assay: Inhibition of GSK3B isoform 2 in human HeLa cells lysate at 2 uM pre incubated for 15 mins followed by ADP acyl phosphate probe addition and measured after 10 mins by LC-MS/MS analysis relative to control; conditions: time 25.0 min
[4] = target: T2, Cyclin-dependent kinase 2; assay: Inhibition of CDK2 in human HeLa cells lysate at 2 uM pre incubated for 15 mins followed by ATP acyl phosphate probe addition and measured after 10 mins by LC-MS/MS analysis relative to control; conditions: time 25.0 min; procedure, shortened: as §1
[5] = target: PAN2-PAN3 deadenylation complex subunit PAN3 (Homo sapiens, UniProt Q58A45); assay: Inhibition of PAN3 in human HeLa cells lysate pre incubated for 15 mins followed by ADP acyl phosphate probe addition and measured after 10 mins by LC-MS/MS analysis
PAN2-PAN3 deadenylation complex subunit PAN3, sequence (Q58A45 whole entry, one chain of several): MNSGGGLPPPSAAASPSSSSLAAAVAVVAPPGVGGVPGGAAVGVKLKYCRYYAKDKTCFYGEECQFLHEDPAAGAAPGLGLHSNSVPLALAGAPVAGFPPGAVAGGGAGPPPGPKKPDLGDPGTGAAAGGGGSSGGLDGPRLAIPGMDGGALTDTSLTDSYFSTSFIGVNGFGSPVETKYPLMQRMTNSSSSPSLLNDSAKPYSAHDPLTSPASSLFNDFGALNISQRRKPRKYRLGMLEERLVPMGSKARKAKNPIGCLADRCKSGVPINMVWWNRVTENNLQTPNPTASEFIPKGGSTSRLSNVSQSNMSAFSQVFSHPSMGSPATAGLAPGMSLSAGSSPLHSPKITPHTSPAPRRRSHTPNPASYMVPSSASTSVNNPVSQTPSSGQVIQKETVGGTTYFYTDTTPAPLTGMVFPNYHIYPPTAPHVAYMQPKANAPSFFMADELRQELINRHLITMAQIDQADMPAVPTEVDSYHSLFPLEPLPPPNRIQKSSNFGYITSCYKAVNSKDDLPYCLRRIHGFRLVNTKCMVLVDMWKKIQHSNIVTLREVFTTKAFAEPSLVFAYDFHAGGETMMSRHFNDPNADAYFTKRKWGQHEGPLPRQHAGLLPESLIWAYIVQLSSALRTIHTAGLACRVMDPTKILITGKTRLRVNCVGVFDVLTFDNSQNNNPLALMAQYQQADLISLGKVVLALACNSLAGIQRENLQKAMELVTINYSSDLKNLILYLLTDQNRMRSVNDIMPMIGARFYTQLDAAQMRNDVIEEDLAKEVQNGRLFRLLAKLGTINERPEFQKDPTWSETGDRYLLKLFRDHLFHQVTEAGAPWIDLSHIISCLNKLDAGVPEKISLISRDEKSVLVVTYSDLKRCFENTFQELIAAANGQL

[6] = target: T3, Serine/threonine-protein kinase Nek9 (Homo sapiens) (UniProt Q8TD19); assay: Inhibition of NEK9 in human HeLa cells lysate at 2 uM pre incubated for 15 mins followed by ATP acyl phosphate probe addition and measured after 10 mins by LC-MS/MS analysis relative to control; conditions: time 25.0 min
T3 sequence (whole entry): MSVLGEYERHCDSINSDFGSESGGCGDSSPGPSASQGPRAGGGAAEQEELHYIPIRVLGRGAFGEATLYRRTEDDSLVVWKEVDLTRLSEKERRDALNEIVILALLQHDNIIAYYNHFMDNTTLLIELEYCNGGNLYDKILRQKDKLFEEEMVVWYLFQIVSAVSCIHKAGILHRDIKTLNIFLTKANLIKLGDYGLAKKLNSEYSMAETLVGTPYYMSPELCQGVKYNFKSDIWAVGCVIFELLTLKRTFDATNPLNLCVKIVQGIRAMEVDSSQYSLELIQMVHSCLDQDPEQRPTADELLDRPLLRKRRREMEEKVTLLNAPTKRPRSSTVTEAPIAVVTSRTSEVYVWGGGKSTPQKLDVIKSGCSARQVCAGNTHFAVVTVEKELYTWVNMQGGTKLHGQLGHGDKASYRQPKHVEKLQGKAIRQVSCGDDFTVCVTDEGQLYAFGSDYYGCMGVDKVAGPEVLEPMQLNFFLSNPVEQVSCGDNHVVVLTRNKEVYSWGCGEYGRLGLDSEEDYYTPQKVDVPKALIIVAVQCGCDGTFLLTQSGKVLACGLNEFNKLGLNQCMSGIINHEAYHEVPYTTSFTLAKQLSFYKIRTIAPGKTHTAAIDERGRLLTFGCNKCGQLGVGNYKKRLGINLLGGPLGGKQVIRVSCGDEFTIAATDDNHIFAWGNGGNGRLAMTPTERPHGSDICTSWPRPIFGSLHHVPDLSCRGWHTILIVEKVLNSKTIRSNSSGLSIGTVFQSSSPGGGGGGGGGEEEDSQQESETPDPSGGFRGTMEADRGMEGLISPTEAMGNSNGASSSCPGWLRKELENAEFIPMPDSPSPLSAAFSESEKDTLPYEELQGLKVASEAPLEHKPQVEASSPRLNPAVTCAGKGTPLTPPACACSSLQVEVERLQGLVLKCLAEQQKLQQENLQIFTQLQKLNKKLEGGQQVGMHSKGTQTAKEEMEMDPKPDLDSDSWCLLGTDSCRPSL

[7] = Inhibition of CK1g1/g2/g3 in human HeLa cells lysate pre incubated for 15 mins followed by ADP acyl phosphate probe addition and measured after 10 mins by LC-MS/MS analysis
[8] = target: T4, Interleukin-1 receptor-associated kinase 4 (Homo sapiens) (UniProt Q9NWZ3); assay: Inhibition of IRAK4 in human HeLa cells lysate at 2 uM pre incubated for 15 mins followed by ATP acyl phosphate probe addition and measured after 10 mins by LC-MS/MS analysis relative to control; conditions: time 25.0 min
T4 sequence (whole entry): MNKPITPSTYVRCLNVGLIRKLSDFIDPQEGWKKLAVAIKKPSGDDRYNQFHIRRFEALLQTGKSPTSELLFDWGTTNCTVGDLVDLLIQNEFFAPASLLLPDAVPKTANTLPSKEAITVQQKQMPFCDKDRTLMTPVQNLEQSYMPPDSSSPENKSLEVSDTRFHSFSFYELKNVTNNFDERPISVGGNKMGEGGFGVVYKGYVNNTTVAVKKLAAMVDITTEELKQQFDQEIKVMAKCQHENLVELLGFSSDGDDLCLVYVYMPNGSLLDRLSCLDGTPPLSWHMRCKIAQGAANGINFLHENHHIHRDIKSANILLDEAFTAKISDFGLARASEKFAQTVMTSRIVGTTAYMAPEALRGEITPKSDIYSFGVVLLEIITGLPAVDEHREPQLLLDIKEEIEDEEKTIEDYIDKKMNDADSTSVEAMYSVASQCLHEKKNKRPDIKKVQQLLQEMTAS

[9] = target: T5, EKC/KEOPS complex subunit TP53RK (Homo sapiens) (UniProt Q96S44); assay: Inhibition of PRPK in human HeLa cells lysate at 2 uM pre incubated for 15 mins followed by ATP acyl phosphate probe addition and measured after 10 mins by LC-MS/MS analysis relative to control; conditions: time 25.0 min
T5 sequence (whole entry): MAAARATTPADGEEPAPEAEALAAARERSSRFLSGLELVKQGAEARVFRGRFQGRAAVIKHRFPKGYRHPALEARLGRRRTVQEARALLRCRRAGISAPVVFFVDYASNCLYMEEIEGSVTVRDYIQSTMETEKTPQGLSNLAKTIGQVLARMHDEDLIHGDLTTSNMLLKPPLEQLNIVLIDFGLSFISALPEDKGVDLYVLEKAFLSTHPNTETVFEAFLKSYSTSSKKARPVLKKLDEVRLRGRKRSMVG

T1 sequence (P49841 whole entry, looked up, canonical isoform): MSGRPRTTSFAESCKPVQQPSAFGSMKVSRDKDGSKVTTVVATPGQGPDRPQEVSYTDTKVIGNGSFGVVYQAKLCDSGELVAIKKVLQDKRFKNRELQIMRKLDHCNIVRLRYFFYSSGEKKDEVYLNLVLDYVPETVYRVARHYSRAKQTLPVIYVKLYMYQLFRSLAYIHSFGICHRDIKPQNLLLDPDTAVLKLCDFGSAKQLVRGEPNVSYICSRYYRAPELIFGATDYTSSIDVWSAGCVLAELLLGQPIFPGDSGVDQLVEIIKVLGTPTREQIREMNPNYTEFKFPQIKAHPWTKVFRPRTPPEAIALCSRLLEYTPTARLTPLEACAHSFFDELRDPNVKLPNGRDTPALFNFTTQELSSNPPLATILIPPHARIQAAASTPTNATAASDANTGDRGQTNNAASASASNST

CCOc1cc(N2CCC(O)CC2)ccc1Nc1ncc2c(n1)N(C)c1ccccc1C(=O)N2C
inhibition [1]: -7.8%
inhibition [2]: 9.8%
inhibition [3]: 18.5%
inhibition [4]: 2%
pIC50 [5]: < 4.30
inhibition [6]: 3%
pIC50 [7]: < 4.30
inhibition [8]: 6.7%
inhibition [9]: 10.2%

Reference: ChEMBL document CHEMBL5661979, “Pharmacological inhibition of BMK1 suppresses tumor growth through promyelocytic leukemia protein” (Cancer Cell, 2010)
